We go through 11 compounds from ChEMBL document CHEMBL1926503, “Efficient one-pot preparation of novel fused chromeno[2,3-d]pyrimidine and pyrano[2,3-d]pyrimidine derivatives” (2012).

What all share (format): functional
The subject of assay [1] is Candida albicans. In words: Antifungal activity against Candida albicans at 1 to 10 mg/mL after 3 to 4 days by agar well diffusion method. The procedure, abridged:
(§1)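 Fungi were grown on Sabouraud dextrose agar (glucose–peptone–agar 40:10:15) after single-spore purification. Wells (4 mm × 2 mm) were cut and their bottoms sealed with 0.8% soft agar, then loaded with DMSO solutions at 10 mg/mL. DMSO served as control and amphotericin B as reference. Plates incubated at 30 °C for 3–4 days. Inhibition zone diameter was measured three times by caliper and averaged.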
Background: A growth-free zone around the sample is the usual read-out of agar diffusion tests.

In assay [2] the test system is Aspergillus flavus. In words: Antifungal activity against Aspergillus flavus at 1 to 10 mg/mL after 3 to 4 days by agar well diffusion method. The procedure, abridged:
as §1

In assay [3] the test system is Aspergillus flavus. Description: Antifungal activity against Aspergillus flavus after 3 to 4 days by agar well diffusion method. The procedure, abridged:
(§2)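 Agar well diffusion on Sabouraud dextrose agar (glucose–peptone–agar 40:10:15), with cultures purified by single-spore isolation. Wells (4 mm × 2 mm) were sealed at the bottom with 0.8% soft agar and loaded with DMSO solutions. DMSO served as control and amphotericin B as reference. Incubation was 30 °C for 3–4 days; each zone was measured three times by caliper and averaged.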

The next assay deals with Staphylococcus aureus. Description: Antibacterial activity against Staphylococcus aureus at 1 to 10 mg/mL after 24 hrs by agar well diffusion method. In outline:
(§3)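 Agar well diffusion. Bacterial pellets from a 24 h culture (about 10⁴–10⁶ CFU/ml) were spread on nutrient agar (tryptone 1%, yeast extract 0.5%, NaCl 0.5%, agar 1%, pH 7.0). Wells received DMSO solutions at 10 mg/mL, with DMSO as control and tetracycline as reference. Plates ran 24 h at 37 °C. Each zone was measured three times by caliper and averaged; three runs per culture.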

Assay [4] deals with Candida albicans. In words: Antifungal activity against Candida albicans after 3 to 4 days by agar well diffusion method. The procedure, abridged: as §2
A further assay deals with Pseudomonas aeruginosa. In words: Antibacterial activity against Pseudomonas aeruginosa at 1 to 10 mg/mL after 24 hrs by agar well diffusion method. In outline:
as §3

Usually MIC stands for the lowest concentration that inhibits growth of the organism. Lower therefore signals inhibition by little substance.

Consider `C[C@@H]1[C@H](O)[C@@H](C)/C=C/C=C/C=C/C=C/C=C/C=C/C=C/[C@H](O[C@@H]2O[C@H](C)[C@@H](O)[C@H](N)[C@@H]2O)C[C@@H]2O[C@](O)(C[C@@H](O)C[C@@H](O)[C@H](O)CC[C@@H](O)C[C@@H](O)CC(=O)O[C@H]1C)C[C@H](O)[C@H]2C(=O)O` [AMPHOTERICIN B], for which the “diameter of the inhibition zone (DIZ)” value in the assay on Candida albicans [1] is reported as 19 mm; in the assay on Aspergillus flavus [2] it was 16 mm.

Turning to `COc1cc(C2C(C#N)=C(N)Oc3[nH]c(=S)[nH]c(=O)c32)cc(OC)c1OC` (centres undefined), the MIC against Aspergillus flavus [3] and against Candida albicans [4] was less than 50 µg/mL in each case. The “diameter of the inhibition zone (DIZ)” value worked out at 10 mm in the assay on Candida albicans [1], 0 mm in the assay with Aspergillus flavus [2], 13 mm in the assay with Staphylococcus aureus and 13 mm with Pseudomonas aeruginosa.

As to `COc1cc(C2c3c(nc[nH]c3=O)Oc3[nH]c(=S)[nH]c(=O)c32)cc(OC)c1OC` (centres undefined), the minimum inhibitory concentration (MIC) with Aspergillus flavus [3] and in the assay with Candida albicans [4] was less than 50 µg/mL throughout. For the same compound, the “diameter of the inhibition zone (DIZ)” value came to 11 mm in the assay with Candida albicans [1], 0 mm in the assay with Aspergillus flavus [2], 15 mm in the assay with Staphylococcus aureus and 13 mm in the assay with Pseudomonas aeruginosa.

For `NNC=C1C(=O)NC(=S)NC1=O`, the “diameter of the inhibition zone (DIZ)” value in the assay with Candida albicans [1] is on record as 0 mm; with Aspergillus flavus [2], 36 mm; with Staphylococcus aureus it was 18 mm; with Pseudomonas aeruginosa, 18 mm.

With `COc1cc(C2C(C#N)=C(NS(=O)(=O)c3ccccc3)Oc3[nH]c(=S)[nH]c(=O)c32)cc(OC)c1OC` (centres undefined), the MIC in the assay with Aspergillus flavus [3] and in the assay on Candida albicans [4] was less than 50 µg/mL each time. Besides, the “diameter of the inhibition zone (DIZ)” value amounted to 12 mm in the assay on Candida albicans [1], 0 mm in the assay with Aspergillus flavus [2], 14 mm with Staphylococcus aureus and 13 mm in the assay with Pseudomonas aeruginosa.

Consider `CCOC(=O)C1=C(N)Sc2[nH]c(=S)[nH]c(=S)c2C1c1ccc(Cl)cc1` (centres undefined), for which the MIC against Aspergillus flavus [3] and in the assay on Candida albicans [4] was less than 50 µg/mL throughout. For the same compound, the “diameter of the inhibition zone (DIZ)” value with Candida albicans [1] turned out to be 14 mm; in the assay on Aspergillus flavus [2], 14 mm; in the assay on Staphylococcus aureus, 16 mm; with Pseudomonas aeruginosa, 18 mm.

For the compound `CCOC(=O)C1=C(N)Oc2[nH]c(=S)[nH]c(=O)c2C1c1ccc(Cl)cc1` (centres undefined), the MIC in the assay on Aspergillus flavus [3] and in the assay with Candida albicans [4] was less than 50 µg/mL each time. In addition, the “diameter of the inhibition zone (DIZ)” value is listed as 13 mm with Candida albicans [1], 0 mm with Aspergillus flavus [2], 16 mm in the assay with Staphylococcus aureus and 19 mm with Pseudomonas aeruginosa.

Take `COc1cc(C2c3c(nc(N)c(C#N)c3N)Oc3[nH]c(=S)[nH]c(=O)c32)cc(OC)c1OC` (centres undefined): the minimal inhibitory concentration (MIC) against Aspergillus flavus [3] and against Candida albicans [4] was less than 50 µg/mL each time. Moreover, the “diameter of the inhibition zone (DIZ)” value with Candida albicans [1] is listed as 10 mm; with Aspergillus flavus [2] it was 0 mm; in the assay with Staphylococcus aureus, 13 mm; in the assay with Pseudomonas aeruginosa it was 12 mm.

Consider `CCOC=C1C(=O)NC(=S)NC1=O`, for which the “diameter of the inhibition zone (DIZ)” value in the assay on Candida albicans [1] is listed as 12 mm; in the assay with Aspergillus flavus [2], 0 mm; in the assay on Staphylococcus aureus, 13 mm; with Pseudomonas aeruginosa, 13 mm.

Consider `O=c1[nH]c(=S)nc2oc3cc(O)ccc3cc1-2`, for which the MIC with Aspergillus flavus [3] and against Candida albicans [4] was less than 50 µg/mL each time. Also, the “diameter of the inhibition zone (DIZ)” value was 0 mm in the assay with Candida albicans [1], 0 mm in the assay with Aspergillus flavus [2], 15 mm in the assay with Staphylococcus aureus and 14 mm with Pseudomonas aeruginosa.

Consider `CN(C)[C@@H]1C(O)=C(C(N)=O)C(=O)[C@@]2(O)C(O)=C3C(=O)c4c(O)cccc4[C@@](C)(O)[C@H]3C[C@@H]12` [TETRACYCLINE], for which the “diameter of the inhibition zone (DIZ)” value in the assay with Staphylococcus aureus stood at 26 mm; in the assay with Pseudomonas aeruginosa, 28 mm.
